Type in all cases: functional
Holding throughout (conditions): for CC50: read-out: CD50 (the source's name)

Assay [1] relates to HeLa. Nature of the assay: Cytotoxicity against human HeLa cells by MTT assay. In outline:
(§1)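 MTT colorimetric read-out. The value is reported as CD50.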

Assay [2] has as its system HepG2. The assay is described as follows: Cytotoxicity against human HepG2 cells by MTT assay. In outline: as §1
Assay [3] deals with OVCAR-3. The assay is described as follows: Cytotoxicity against human OVCAR-3 cells by MTT assay. In outline: as §1
(In general: Tetrazolium dyes change colour on reduction, which living cells bring about.)

The record followed here is ChEMBL document CHEMBL1141749, “Nitrogen-containing compounds from Salvia miltiorrhiza” (2005).

In the case of `Cc1nc2c(o1)c1c(C)coc1c1ccc3c(c12)CCCC3(C)C` [SALVIANEN], the Activity entry in assay [1], in assay [2] and in assay [3] was “Dose-dependent effect” in each case. Moreover, the CC50 in assay [1] was 32.3 µM; in assay [2] it was 30.4 µM; in assay [3] it was 39.5 µM.

On to `Cc1nc2c(o1)c1c3c(ccc1c1occ(C)c21)C(C)(C)CCC3` [NEOSALVIANEN], for which the values for the CC50 in assay [1], in assay [2] and in assay [3] were 63.9 µM, 59.2 µM and 74.6 µM, respectively.

`Cc1coc2c1C(=O)C(=O)c1c-2ccc2c1CCCC2(C)C` [TANSHINONE IIA]: the CC50 in assay [1] came out at 8.5 µM; in assay [2], 26.5 µM; in assay [3], 9.52 µM.

Turning to `Cc1nc2c3c(c4ccc5c(c4c2o1)CCCC5(C)C)OCC3C` (stereo unspecified), the CC50 in assay [1] was found to be 108 µM; in assay [2], 121 µM; in assay [3], 126 µM.

On to `C[C@H]1COC2=C1C(=O)C(=O)c1c2ccc2c1CCCC2(C)C` [CRYPTOTANSHINONE], for which the CC50 in assay [1] was 17.2 µM; in assay [2], 29.7 µM; in assay [3] it was 9.12 µM.

Consider `CC(C)C1=Cc2ccc3c4c([nH]c(c24)C1=O)C(=O)CC3(C)C` [SALVIADIONE], for which the CC50 in assay [1] is 178 µM; in assay [2], 137 µM; in assay [3] it was 169 µM.
